In brackets after ≈: the same amount, converted by molar mass. Structures can show the parent of a compound that is named as a salt. Activity calls are given as the source filed them. No cut-off for these calls is given here.
What was measured:
Aspergillus niger [1] = experiment: Antifungal activity against Aspergillus niger ATCC 1004 at <100 ug/ml at pH 5.6 after 5 days in absence of 10% beef serum; assay type: functional, organism-based
In short: (§1)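 Agar-dilution MIC in Sabouraud dextrose agar at pH 5.6 or 7.0, with or without 10% beef serum. Plates were incubated at 28 °C for 5 days. MIC is the lowest concentration (µg/mL) giving 100% inhibition. Steps were 1 µg/mL up to 10, 2 µg/mL from 10–20, and 10 µg/mL from 20–100; 100 µg/mL was the top level, and no inhibition there is scored as >100.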

Aspergillus niger [2] = experiment: Antifungal activity against Aspergillus niger ATCC 1004 at <100 ug/ml at pH 5.6 after 5 days in presence of 10% beef serum; assay type: functional, organism-based; in short: as §1
Mucor mucedo [3] = experiment: Antifungal activity against Mucor mucedo ATCC 7941 at pH 7 after 20 h in absence of 10% beef serum; details: ATCC 7941, 20 h
Aspergillus niger [4] = experiment: Antifungal activity against Aspergillus niger ATCC 1004 at <100 ug/ml at pH 7 after 5 days in presence of 10% beef serum; assay type: functional, organism-based; in short: as §1
Candida albicans [5] = experiment: Antifungal activity against Candida albicans ATCC 10231 at pH 5.6 after 20 h in presence of 10% beef serum; details: ATCC 10231, 20 h
[6] = tested on: Trichophyton mentagrophytes; experiment: Antifungal activity against Trichophyton mentagrophytes ATCC 9129 at pH 5.6 after 5 days in presence of 10% beef serum; assay type: functional; details: Trichophyton mentagrophytes, ATCC 9129, 120 h; read-out: MIC; in short: as §1
[7] = tested on: Trichophyton mentagrophytes; experiment: Antifungal activity against Trichophyton mentagrophytes ATCC 9129 at pH 7 after 5 days in presence of 10% beef serum; assay type: functional; details: Trichophyton mentagrophytes, ATCC 9129, 120 h; read-out: MIC; in short: as §1
Candida albicans [8] = experiment: Antifungal activity against Candida albicans ATCC 10231 at <100 ug/ml at pH 7 after 20 h in presence of 10% beef serum
[9] = tested on: Trichophyton mentagrophytes; experiment: Antifungal activity against Trichophyton mentagrophytes ATCC 9129 at pH 7 after 5 days in absence of 10% beef serum; assay type: functional; details: Trichophyton mentagrophytes, ATCC 9129, 120 h; read-out: MIC; in short: as §1
Mucor mucedo [10] = experiment: Antifungal activity against Mucor mucedo ATCC 7941 at pH 7 after 20 h in presence of 10% beef serum; details: ATCC 7941, 20 h
Mucor mucedo [11] = experiment: Antifungal activity against Mucor mucedo ATCC 7941 at pH 5.6 after 20 h in absence of 10% beef serum; details: ATCC 7941, 20 h
Candida albicans [12] = experiment: Antifungal activity against Candida albicans ATCC 10231 at pH 5.6 after 20 h in absence of 10% beef serum; details: ATCC 10231, 20 h
Candida albicans [13] = experiment: Antifungal activity against Candida albicans ATCC 10231 at pH 7 after 20 h in absence of 10% beef serum; details: ATCC 10231, 20 h
Aspergillus niger [14] = experiment: Antifungal activity against Aspergillus niger ATCC 1004 at <100 ug/ml at pH 7 after 5 days in absence of 10% beef serum; assay type: functional, organism-based; in short: as §1
Mucor mucedo [15] = experiment: Antifungal activity against Mucor mucedo ATCC 7941 at pH 5.6 after 20 h in presence of 10% beef serum; details: ATCC 7941, 20 h
[16] = tested on: Trichophyton mentagrophytes; experiment: Antifungal activity against Trichophyton mentagrophytes ATCC 9129 at pH 5.6 after 5 days in absence of 10% beef serum; assay type: functional; details: Trichophyton mentagrophytes, ATCC 9129, 120 h; read-out: MIC; in short: as §1
Candida albicans [17] = experiment: Antifungal activity against Candida albicans ATCC 10231 at pH 7 after 20 h in presence of 10% beef serum; details: ATCC 10231, 20 h
Aspergillus niger [18] = experiment: Antifungal activity against Aspergillus niger ATCC 1004 at pH 5.6 after 5 days in absence of 10% beef serum; assay type: functional; details: Aspergillus niger, ATCC 1004, 120 h; read-out: MIC; in short: as §1
Aspergillus niger [19] = experiment: Antifungal activity against Aspergillus niger ATCC 1004 at pH 7 after 5 days in absence of 10% beef serum; assay type: functional; details: Aspergillus niger, ATCC 1004, 120 h; read-out: MIC; in short: as §1
Aspergillus niger [20] = experiment: Antifungal activity against Aspergillus niger ATCC 1004 at pH 5.6 after 5 days in presence of 10% beef serum; assay type: functional; details: Aspergillus niger, ATCC 1004, 120 h; read-out: MIC; in short: as §1
Mucor mucedo [21] = experiment: Antifungal activity against Mucor mucedo ATCC 7941 at <100 ug/ml at pH 5.6 after 20 h in presence of 10% beef serum
Mucor mucedo [22] = experiment: Antifungal activity against Mucor mucedo ATCC 7941 at <100 ug/ml at pH 7 after 20 h in presence of 10% beef serum
Candida albicans [23] = experiment: Antifungal activity against Candida albicans ATCC 10231 at <100 ug/ml at pH 5.6 after 20 h in presence of 10% beef serum
[24] = tested on: Trichophyton mentagrophytes; experiment: Antifungal activity against Trichophyton mentagrophytes ATCC 9129 at <100 ug/ml at pH 7 after 5 days in presence of 10% beef serum; assay type: functional, organism-based; in short: as §1
Candida albicans [25] = experiment: Antifungal activity against Candida albicans ATCC 10231 at <100 ug/ml at pH 7 after 20 h in absence of 10% beef serum
Candida albicans [26] = experiment: Antifungal activity against Candida albicans ATCC 10231 at <100 ug/ml at pH 5.6 after 20 h in absence of 10% beef serum
Mucor mucedo [27] = experiment: Antifungal activity against Mucor mucedo ATCC 7941 at <100 ug/ml at pH 5.6 after 20 h in absence of 10% beef serum
Mucor mucedo [28] = experiment: Antifungal activity against Mucor mucedo ATCC 7941 at <100 ug/ml at pH 7 after 20 h in absence of 10% beef serum
[29] = tested on: Trichophyton mentagrophytes; experiment: Antifungal activity against Trichophyton mentagrophytes ATCC 9129 at <100 ug/ml at pH 5.6 after 5 days in presence of 10% beef serum; assay type: functional, organism-based; in short: as §1

Structure (SMILES) | MIC (Mucor mucedo [3]) [µg/mL] | MIC (Candida albicans [5]) [µg/mL] | MIC [6] [µg/mL] | MIC [7] [µg/mL] | MIC [9] [µg/mL] | MIC (Mucor mucedo [10]) [µg/mL] | MIC (Mucor mucedo [11]) [µg/mL] | MIC (Candida albicans [12]) [µg/mL] | MIC (Candida albicans [13]) [µg/mL] | MIC (Mucor mucedo [15]) [µg/mL] | MIC [16] [µg/mL] | MIC (Candida albicans [17]) [µg/mL] | inhibition (Aspergillus niger [1]) | inhibition (Aspergillus niger [2]) | inhibition (Aspergillus niger [4]) | inhibition (Candida albicans [8]) | inhibition (Aspergillus niger [14]) | inhibition (Mucor mucedo [22]) | inhibition (Candida albicans [23]) | inhibition [24] | further results
CCOC(=O)/C=C/C(=O)OCC | 50 (≈ 290 µM) | 70 | 20 | 50 | 18 (≈ 105 µM) | 50 | 40 (≈ 232 µM) | 60 (≈ 348 µM) | 90 (≈ 523 µM) | 50 | 7 (≈ 40.7 µM) |  | inactive | inactive | inactive | inactive | inactive |  |  |  | 
COC(=O)/C=C/C(=O)OC [DIMETHYL FUMARATE] | 40 | 60 | 16 | 30 | 20 | 50 | 18 | 60 | 90 | 30 | 8 | 90 | inactive | inactive | inactive |  | inactive |  |  |  | 
CCCOC(=O)/C=C/C(=O)OCCC | 70 (≈ 350 µM) |  | 50 |  | 30 (≈ 150 µM) |  | 60 (≈ 300 µM) | 70 (≈ 350 µM) | 70 (≈ 350 µM) |  | 6 (≈ 30 µM) |  | inactive | inactive | inactive | inactive | inactive | inactive | inactive | inactive | inhibition (Mucor mucedo [21]): inactive
COC(=O)/C=C(/F)C(=O)OC | 40 (≈ 247 µM) |  | 8 |  | 50 (≈ 308 µM) |  | 14 (≈ 86.4 µM) |  |  | 20 | 6 (≈ 37 µM) |  | inactive | inactive | inactive | inactive | inactive | inactive | inactive | inactive | inhibition (Candida albicans [25]): inactive; inhibition (Candida albicans [26]): inactive
COC(=O)/C=C(\F)C(=O)OC | 4 (≈ 24.7 µM) | 6 | 4 | 40 | 8 (≈ 49.3 µM) | 6 | < 1 | 4 (≈ 24.7 µM) | 20 (≈ 123 µM) | 2 | < 1 | 40 |  |  | inactive |  |  |  |  |  | MIC (Aspergillus niger [18]): 20 µg/mL (≈ 123 µM); MIC (Aspergillus niger [19]): 60 µg/mL (≈ 370 µM); MIC (Aspergillus niger [20]): 50 µg/mL

Continued, in another order:

MIC (Mucor mucedo [3]) [µg/mL] | MIC (Candida albicans [5]) [µg/mL] | MIC [6] [µg/mL] | MIC [7] [µg/mL] | MIC [9] [µg/mL] | MIC (Mucor mucedo [10]) [µg/mL] | MIC (Mucor mucedo [11]) [µg/mL] | MIC (Candida albicans [12]) [µg/mL] | MIC (Candida albicans [13]) [µg/mL] | MIC (Mucor mucedo [15]) [µg/mL] | MIC [16] [µg/mL] | MIC (Candida albicans [17]) [µg/mL] | Structure (SMILES) | inhibition (Aspergillus niger [1]) | inhibition (Aspergillus niger [2]) | inhibition (Aspergillus niger [4]) | inhibition (Candida albicans [8]) | inhibition (Aspergillus niger [14]) | inhibition (Mucor mucedo [22]) | inhibition (Candida albicans [23]) | inhibition [24] | further results
5 (≈ 16.7 µM) | 16 | 12 | 16 | 2 (≈ 6.69 µM) | 20 |  | 3 (≈ 10 µM) | 4 (≈ 13.4 µM) | 18 | < 1 | 16 | CCCOC(=O)[C@H](F)[C@@H](Br)C(=O)OCCC (relative stereo) |  |  | inactive |  |  |  |  |  | MIC (Aspergillus niger [18]): 30 µg/mL (≈ 100 µM); MIC (Aspergillus niger [19]): 40 µg/mL (≈ 134 µM); MIC (Aspergillus niger [20]): 40 µg/mL
 |  |  |  | 40 (≈ 113 µM) |  |  |  |  |  | 12 (≈ 33.8 µM) |  | CCCCCOC(=O)[C@H](F)[C@@H](Br)C(=O)OCCCCC (relative stereo) | inactive | inactive | inactive | inactive | inactive | inactive | inactive | inactive | inhibition (Mucor mucedo [27]): inactive; inhibition (Candida albicans [25]): inactive; inhibition (Mucor mucedo [28]): inactive; inhibition (Mucor mucedo [21]): inactive; inhibition (Candida albicans [26]): inactive; inhibition [29]: inactive
40 (≈ 179 µM) | 80 | 5 | 14 | 7 (≈ 31.4 µM) | 40 | 10 (≈ 44.8 µM) | 90 (≈ 404 µM) | 90 (≈ 404 µM) | 40 | 4 (≈ 17.9 µM) | 90 | COC(=O)/C=C(/Br)C(=O)OC | inactive | inactive | inactive |  | inactive |  |  |  | 
 |  |  |  | 50 (≈ 195 µM) |  |  |  |  |  | 16 (≈ 62.4 µM) |  | CCCCCOC(=O)/C=C/C(=O)OCCCCC | inactive | inactive | inactive | inactive | inactive | inactive | inactive | inactive | inhibition (Mucor mucedo [27]): inactive; inhibition (Candida albicans [25]): inactive; inhibition (Mucor mucedo [28]): inactive; inhibition (Mucor mucedo [21]): inactive; inhibition (Candida albicans [26]): inactive; inhibition [29]: inactive

Reference: ChEMBL document CHEMBL3244142, “Antifungal properties of 2-bromo-3-fluorosuccinic acid esters and related compounds” (1977)
